The term inhibition denotes the change of the read-out against control, counted positive when it falls.

Experimental findings from ChEMBL document CHEMBL3352349, “Synthesis and biological evaluation of new nitrogen-containing diselenides” (Eur J Med Chem, 2014) are described below.

The target in data set [1] is T1, Thioredoxin reductase 1, cytoplasmic (Rattus norvegicus) (UniProt O89049).
T1 sequence (whole entry): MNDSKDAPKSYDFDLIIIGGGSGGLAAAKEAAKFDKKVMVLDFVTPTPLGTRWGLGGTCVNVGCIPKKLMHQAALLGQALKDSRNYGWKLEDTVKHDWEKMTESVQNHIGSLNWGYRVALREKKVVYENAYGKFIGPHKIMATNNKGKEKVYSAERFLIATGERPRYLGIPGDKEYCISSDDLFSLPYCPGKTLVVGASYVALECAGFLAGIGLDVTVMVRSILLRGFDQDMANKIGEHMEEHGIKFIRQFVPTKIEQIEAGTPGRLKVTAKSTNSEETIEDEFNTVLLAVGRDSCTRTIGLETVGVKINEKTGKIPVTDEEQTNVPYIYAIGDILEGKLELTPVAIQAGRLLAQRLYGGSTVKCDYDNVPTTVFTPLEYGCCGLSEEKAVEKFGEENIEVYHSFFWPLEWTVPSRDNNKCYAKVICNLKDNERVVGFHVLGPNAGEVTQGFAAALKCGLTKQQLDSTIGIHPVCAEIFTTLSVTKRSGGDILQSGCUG
The data set can be described thus: Activity of partially purified rat Thioredoxin reductase assessed as NADPH oxidation after 10 mins by spectrophotometry. In short, it runs like this: (§1)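 Enzyme: partially purified TrxR from rat liver. NADPH consumption read at 340 nm over 10 min, with or without the organoselenium compound. Activity is given as nmol NADPH/min/mg. Efficiency is expressed relative to ebselen. In the reference reaction, NADPH oxidation was checked for sensitivity to […] AuCl₃. Details are in the cited reference.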

The subject of data set [2] is Brain. Put plainly: Antioxidant activity in rat brain homogenate assessed as inhibition of Fe(II)-induced TBARS formation after 60 mins by spectrophotometry. The format is functional, tissue-based.
The nature of data set [3]: Antioxidant activity assessed as glutathione peroxidase-like activity by UV spectrophotometry relative to ebselen. It is filed as physicochemical. Summed up:
(§2)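 Tomoda-type thiol peroxidase model run in methanol, or ethanol where needed for solubility, at 25 (±3) °C. Catalyst at 0.1 mM final and PhSH at 2 mM final were mixed. After about 120 s, H₂O₂ was added to 5 mM final. PhSSPh formation was followed at 305 nm, with runs repeated more than three times. T₅₀ is the time to halve the thiol after H₂O₂ addition. Ebselen and (PhSe)₂ were each set to 1.0.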

In data set [4] the target is T1, Thioredoxin reductase 1, cytoplasmic (Rattus norvegicus). The data set can be described thus: Activity of partially purified rat Thioredoxin reductase assessed as NADPH oxidation after 10 mins by spectrophotometry relative to ebselen. In short, it runs like this: as §1
Data set [5] is described as follows: Antioxidant activity assessed as glutathione peroxidase-like activity assessed as time required to reduce the thiol concentration by 50% after addition of H2O2 by UV spectrophotometry. The format is physicochemical. Summed up: as §2
Data set [6] is described as follows: Antioxidant activity assessed as glutathione peroxidase-like activity by UV spectrophotometry relative to (PhSe)2. It is filed as physicochemical. In short, it runs like this:
as §2

In data set [7] the target is T1, Thioredoxin reductase 1, cytoplasmic (Rattus norvegicus). The data set can be described thus: Activity of partially purified rat Thioredoxin reductase assessed as 5 umol/L AuCl3-mediated inhibition of NADPH oxidation by spectrophotometry. In short, it runs like this: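 Partially purified rat liver TrxR was used. NADPH consumption was followed at 340 nm for 10 min in the absence or presence of an organoselenium catalyst. AuCl3 was added to the reaction containing the reference selenium catalyst. Activity was expressed as nmol NADPH/min/mg.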

Activity calls are given as the source filed them. The rule behind the calls is not given here.

`O=C(CC[Se][Se]CCC(=O)NCCc1ccccc1)NCCc1ccccc1`: in data set [1], the Activity came out at 16.1 nmol/min/mg. Further, in data set [2], the inhibition entry was “Active”. Moreover, the results for the Ratio in data set [3] and in data set [4] were 1.89 and 4.7, respectively. Moreover, in data set [5], the Time amounted to 81.43 min.
On to `CC(Cc1ccccc1)NC(=O)c1ccccc1[Se][Se]c1ccccc1C(=O)NC(C)Cc1ccccc1` (centres undefined), for which the Activity in data set [1] came out at 0 nmol/min/mg. In addition, the Ratio in data set [6] worked out at 3.26; in data set [3], 9.14. The inhibition result in data set [2] was “Active”. In addition, in data set [5], the Time amounted to 16.87 min.
Regarding `O=C(NCCc1ccccc1)c1ccccc1[Se][Se]c1ccccc1C(=O)NCCc1ccccc1`, the Activity in data set [1] was 0 nmol/min/mg. The Ratio worked out at 1.85 in data set [6] and 5.2 in data set [3]. Further, in data set [2], the inhibition result is “Active”. Further, the Time in data set [5] is given as 29.73 min.
For the compound `O=c1c2ccccc2[se]n1-c1ccccc1` [EBSELEN], the Activity in data set [1] came to 3.4 nmol/min/mg. Also, the inhibition in data set [7] is over 95%. In data set [5], the Time was determined as 154.26 min.
In the case of `c1ccc([Se][Se]c2ccccc2)cc1`, in data set [3], the Ratio is listed as 2.8. In addition, in data set [5], the Time amounted to 55.04 min.
Consider `CC(Cc1ccccc1)NC(=O)CC[Se][Se]CCC(=O)NC(C)Cc1ccccc1` (centres undefined), for which the Activity in data set [1] was 13.7 nmol/min/mg. For the same compound, in data set [2], the inhibition entry was “Active”. For the same compound, the Ratio in data set [3] is 2.03; in data set [4], 4. Moreover, in data set [5], the Time came out at 76 min.
As to `CC(Cc1ccccc1)NC(=O)C[Se][Se]CC(=O)NC(C)Cc1ccccc1` (centres undefined), the Activity in data set [1] is 0 nmol/min/mg. The inhibition entry in data set [2] was “Active”. Also, the Time in data set [5] was 299.63 min.
`O=C(C[Se][Se]CC(=O)NCCc1ccccc1)NCCc1ccccc1`: in data set [1], the Activity was 19.1 nmol/min/mg. The Ratio stood at 1.23 in data set [6], 3.43 in data set [3] and 5.6 in data set [4]. The inhibition result in data set [2] was “Active”. The Time in data set [5] is recorded as 44.9 min.
